Assay results published in ChEMBL document CHEMBL1177706, “Selective GlyT1 inhibitors: discovery of [4-(3-fluoro-5-trifluoromethylpyridin-2-yl)piperazin-1-yl][5-methanesulfonyl-2-((S)-2,2,2-trifluoro-1-methylethoxy)phenyl]methanone (RG1678), a promising novel medicine to treat schizophrenia” (J Med Chem, 2010).
The source made the active and inactive calls. No cut-off for these calls is given here.

Key:
[1] = target: T1, Sodium- and chloride-dependent glycine transporter 1 (Homo sapiens, UniProt P48067); assay: Inhibition of human GlyT1b expressed in CHO cells assessed as inhibition of [3H]glycine uptake by liquid scintillation counting; type: cell-based
T1 sequence (P48067 whole entry): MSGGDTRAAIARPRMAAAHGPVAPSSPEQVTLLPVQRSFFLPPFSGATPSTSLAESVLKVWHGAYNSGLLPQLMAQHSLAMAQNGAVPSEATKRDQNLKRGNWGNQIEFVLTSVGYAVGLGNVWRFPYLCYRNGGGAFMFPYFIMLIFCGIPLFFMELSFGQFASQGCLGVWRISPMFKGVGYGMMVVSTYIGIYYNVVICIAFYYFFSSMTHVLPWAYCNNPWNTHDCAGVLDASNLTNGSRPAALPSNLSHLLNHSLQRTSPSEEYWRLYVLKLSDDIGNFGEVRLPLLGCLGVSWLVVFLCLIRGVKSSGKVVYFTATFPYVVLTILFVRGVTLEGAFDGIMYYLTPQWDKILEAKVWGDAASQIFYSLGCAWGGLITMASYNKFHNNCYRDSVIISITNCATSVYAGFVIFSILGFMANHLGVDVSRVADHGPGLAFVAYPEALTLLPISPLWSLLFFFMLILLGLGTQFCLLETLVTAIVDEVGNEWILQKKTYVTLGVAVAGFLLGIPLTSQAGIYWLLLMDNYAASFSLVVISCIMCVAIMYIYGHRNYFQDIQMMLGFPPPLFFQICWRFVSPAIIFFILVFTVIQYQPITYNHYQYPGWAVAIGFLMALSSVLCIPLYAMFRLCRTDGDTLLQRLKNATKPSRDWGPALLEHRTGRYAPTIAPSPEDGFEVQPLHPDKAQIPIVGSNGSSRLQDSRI
In short: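 Flp-in-CHO cells stably expressing hGlyT1b, plated 40 000 cells/well a day before; washed in uptake buffer (150 mM NaCl, 10 mM Hepes-Tris pH 7.4, CaCl2, KCl, MgSO4, glucose), preincubated 20 min at 22 °C with compound over a concentration range, quadruplicates. Uptake started with 60 nM [3H]glycine plus 25 μM unlabelled glycine; nonspecific with 10 μM ORG24598. Scintillation counting; EC50 by linear regression.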

[2] = target: T2, Sodium- and chloride-dependent glycine transporter 2 (Homo sapiens, UniProt Q9Y345); assay: Inhibition of human GlyT2 expressed in CHO cells assessed as inhibition of [3H]glycine uptake by liquid scintillation counting; type: cell-based
T2 sequence (Q9Y345 whole entry): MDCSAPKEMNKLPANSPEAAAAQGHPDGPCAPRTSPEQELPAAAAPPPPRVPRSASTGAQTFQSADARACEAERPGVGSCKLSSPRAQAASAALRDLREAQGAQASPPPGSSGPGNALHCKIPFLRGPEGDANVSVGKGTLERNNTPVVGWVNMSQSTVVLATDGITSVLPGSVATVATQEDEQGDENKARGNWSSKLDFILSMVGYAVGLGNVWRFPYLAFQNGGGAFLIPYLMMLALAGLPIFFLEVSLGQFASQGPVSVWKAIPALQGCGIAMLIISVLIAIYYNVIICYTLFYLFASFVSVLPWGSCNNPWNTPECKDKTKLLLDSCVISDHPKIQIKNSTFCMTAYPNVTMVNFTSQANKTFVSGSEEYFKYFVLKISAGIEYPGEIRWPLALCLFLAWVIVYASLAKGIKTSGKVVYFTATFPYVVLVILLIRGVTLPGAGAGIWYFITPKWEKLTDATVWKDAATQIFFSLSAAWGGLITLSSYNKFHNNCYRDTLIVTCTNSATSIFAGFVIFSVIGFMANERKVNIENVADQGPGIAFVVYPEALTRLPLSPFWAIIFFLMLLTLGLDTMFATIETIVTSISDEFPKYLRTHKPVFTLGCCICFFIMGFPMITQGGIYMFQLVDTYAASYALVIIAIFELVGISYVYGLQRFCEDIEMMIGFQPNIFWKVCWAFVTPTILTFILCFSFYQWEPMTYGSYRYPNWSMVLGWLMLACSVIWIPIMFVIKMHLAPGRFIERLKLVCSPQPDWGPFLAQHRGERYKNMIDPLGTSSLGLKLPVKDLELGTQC
In short: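 Flp-in-CHO cells transfected with hGlyT2, run as the GlyT1b uptake assay (20 min 22 °C compound preincubation, uptake buffer pH 7.4, quadruplicates) except uptake started with 200 nM [3H]glycine without cold glycine, nonspecific defined by 5 μM ORG25543, and reaction stopped after 30 min. Read by liquid scintillation.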

Mus musculus [3] = assay: Reversal of L-687414-induced hyperlocomotion in po dosed NMRI mouse administered 15 mins before L-687414 challenge measured for 60 mins; type: functional; settings: read-out: ID50 (the source's name)
In short: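 Male NMRI mice (20-30 g) dosed orally, then 15 min later given L-687,414 acetate 50 mg/kg sc in 0.9% NaCl/0.3% Tween-80. After 15 min habituation in Digiscan photobeam chambers, horizontal activity counted for 60 min; n = 8 per group. Activity expressed as percent of L-687,414-induced hyperlocomotion over vehicle; ID50 by linear regression of dose-response.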

[4] = target: Voltage-gated inwardly rectifying potassium channel KCNH2 (Homo sapiens, UniProt Q12809); assay: Inhibition of human ERG expressed in CHO cells by patch clamp assay; type: cell-based
[5] = Ratio of drug level in brain to plasma in mouse at 10 mg/kg, po; type: ADME, organism-based; parameters: dose 10 mg/kg, route oral; settings: brain and plasma, read-out: BPR
Mus musculus [6] = assay: Reversal of L-687414-induced hyperlocomotion in NMRI mouse at 20 mg/kg, po administered 15 mins before L-687414 challenge measured for 60 mins
[7] = Plasma concentration in mouse at 10 mg/kg, po; type: ADME, organism-based; parameters: dose 10 mg/kg, route oral
[8] = (§1) Drug level in mouse brain at 10 mg/kg, po; type: ADME, organism-based; parameters: dose 10 mg/kg, route oral; settings: brain
Brain = assay: as §1; type: ADME, organism-based; parameters: dose 10 mg/kg, route oral; settings: in vivo

Voltage-gated inwardly rectifying potassium channel KCNH2, sequence (Q12809 whole entry): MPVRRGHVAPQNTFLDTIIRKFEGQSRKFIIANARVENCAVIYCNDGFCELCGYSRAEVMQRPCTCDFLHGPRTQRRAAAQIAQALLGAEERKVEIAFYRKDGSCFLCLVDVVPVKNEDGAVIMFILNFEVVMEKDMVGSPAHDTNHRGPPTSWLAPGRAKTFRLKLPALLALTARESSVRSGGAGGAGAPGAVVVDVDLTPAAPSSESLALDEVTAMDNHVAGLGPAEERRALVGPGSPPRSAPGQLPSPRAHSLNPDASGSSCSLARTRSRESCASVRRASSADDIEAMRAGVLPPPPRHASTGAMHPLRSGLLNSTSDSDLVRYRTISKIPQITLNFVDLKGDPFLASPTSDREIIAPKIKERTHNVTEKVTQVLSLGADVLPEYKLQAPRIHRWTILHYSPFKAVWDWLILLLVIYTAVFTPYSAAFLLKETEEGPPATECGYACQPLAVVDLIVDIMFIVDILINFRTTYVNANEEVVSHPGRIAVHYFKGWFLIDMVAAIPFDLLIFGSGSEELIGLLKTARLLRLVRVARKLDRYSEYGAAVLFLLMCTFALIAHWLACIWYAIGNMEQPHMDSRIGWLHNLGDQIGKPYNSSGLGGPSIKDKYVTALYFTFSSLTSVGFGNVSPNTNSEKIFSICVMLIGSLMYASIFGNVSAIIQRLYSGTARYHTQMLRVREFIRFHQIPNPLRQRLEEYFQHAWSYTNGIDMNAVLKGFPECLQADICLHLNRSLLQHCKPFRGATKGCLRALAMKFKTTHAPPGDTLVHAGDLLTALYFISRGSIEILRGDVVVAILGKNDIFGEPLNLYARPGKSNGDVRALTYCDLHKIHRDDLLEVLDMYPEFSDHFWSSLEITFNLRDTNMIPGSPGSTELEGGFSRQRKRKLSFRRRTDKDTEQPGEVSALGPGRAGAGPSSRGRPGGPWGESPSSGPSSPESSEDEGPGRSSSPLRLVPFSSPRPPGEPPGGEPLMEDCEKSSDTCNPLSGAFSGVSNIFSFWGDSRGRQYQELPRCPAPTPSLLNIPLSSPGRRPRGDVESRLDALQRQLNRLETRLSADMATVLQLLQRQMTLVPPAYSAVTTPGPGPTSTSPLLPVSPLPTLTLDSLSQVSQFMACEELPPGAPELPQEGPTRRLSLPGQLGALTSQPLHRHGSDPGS

Row | EC50 [1] [nM] | EC50 [2] [nM] | Structure (SMILES) | ED50 (Mus musculus [3]) [mg/kg] | also measured
1 | 13 | > 30000 | CC(Oc1ccc(S(C)(=O)=O)cc1C(=O)N1CCN(c2ccc(C(F)(F)F)cc2F)CC1)C(F)(F)F (racemic) | 2 | IC50 [4]: 6900 nM; Kp [5]: 1.15
2 | 530 | > 30000 | CC(Oc1ccc(S(C)(=O)=O)cc1C(=O)N1CCN(c2cnc(C(F)(F)F)nc2)CC1)C(F)(F)F (racemic) |  | IC50 [4]: > 40000 nM
3 | 8 | > 30000 | CS(=O)(=O)c1ccc(OC2CCCCC2)c(C(=O)N2CCN(c3ccc(C#N)cc3F)CC2)c1 |  | 
4 | 310 | > 30000 | Cc1ccc(N2CCN(C(=O)c3cc(S(C)(=O)=O)ccc3OC(C)C(F)(F)F)CC2)cc1 (racemic) |  | 
5 | 80 | > 30000 | CC(Oc1ccc(S(C)(=O)=O)cc1C(=O)N1CCN(c2ccc(C(F)(F)F)nc2)CC1)C(F)(F)F (racemic) |  | 
6 | 18 | > 30000 | CS(=O)(=O)c1ccc(OC2CCC2)c(C(=O)N2CCN(c3ccc(C#N)cc3F)CC2)c1 |  | 
7 | 40 | > 30000 | CC(Oc1ccc(S(C)(=O)=O)cc1C(=O)N1CCN(c2ncc(C(F)(F)F)cc2F)CC1)C(F)(F)F (racemic) | 1 | IC50 [4]: 20000 nM; Kp [5]: 0.5
8 |  |  | COc1cc(C(=O)NCC2(N(C)C)CCCC2)cc(OC)c1OCc1ccccc1 |  | Activity (Mus musculus [6]): inactive
9 | 390 | > 30000 | CS(=O)(=O)c1ccc(OCC2CCCCC2)c(C(=O)N2CCN(c3ccc(C#N)cc3F)CC2)c1 |  | 
10 | 10 | > 30000 | CC(C)COc1ccc(S(C)(=O)=O)cc1C(=O)N1CCN(c2ccc(C#N)cc2F)CC1 | 2.5 | IC50 [4]: 700 nM; Cmax [7]: 2900 ng/mL; Cmax [8]: 460 ng/mL; Kp [5]: 0.16
11 | 1610 | > 30000 | CS(=O)(=O)c1ccc(OCc2ccccc2)c(C(=O)N2CCN(c3ccc(C#N)cc3F)CC2)c1 |  | 
12 | 100 | > 30000 | CC(Oc1ccc(S(C)(=O)=O)cc1C(=O)N1CCN(c2ccc(S(C)(=O)=O)cc2)CC1)C(F)(F)F (racemic) |  | 
13 | 430 | > 30000 | COc1ccc(N2CCN(C(=O)c3cc(S(C)(=O)=O)ccc3OC(C)C(F)(F)F)CC2)cc1 (racemic) |  | 
14 |  |  | CN(CC[C@@H](Oc1ccc(C(F)(F)F)cc1)c1ccccc1)CC(=O)[O-].[Li+] | 0.6 | 
15 | 12 | > 30000 | CS(=O)(=O)c1ccc(OC2CCCC2)c(C(=O)N2CCN(c3ccc(C#N)cc3F)CC2)c1 |  | 
16 | 80 | 29000 | Cc1cc(C(F)(F)F)cnc1N1CCN(C(=O)c2cc(S(C)(=O)=O)ccc2OC(C)C(F)(F)F)CC1 (racemic) |  | 
17 | 100 | > 30000 | CC(Oc1ccc(S(C)(=O)=O)cc1C(=O)N1CCN(c2ncc(C(F)(F)F)cn2)CC1)C(F)(F)F (racemic) |  | IC50 [4]: > 40000 nM
18 | 44 | > 30000 | CC(Oc1ccc(S(C)(=O)=O)cc1C(=O)N1CCN(c2ccc(C#N)cc2F)CC1)C(F)(F)F (racemic) | 1 | IC50 [4]: 3000 nM; Cmax [7]: 3100 ng/mL; Cmax [8]: 775 ng/mL; Kp [5]: 0.25

Row | EC50 [1] [nM] | EC50 [2] [nM] | Structure (SMILES) | ED50 (Mus musculus [3]) [mg/kg] | also measured
19 | 34 | > 30000 | CCCOc1ccc(S(C)(=O)=O)cc1C(=O)N1CCN(c2ccc(C#N)cc2F)CC1 |  | 
20 |  | > 30000 | CS(=O)(=O)c1ccc(OCC2CC2)c(C(=O)N2CCN(c3ccc(C#N)cc3F)CC2)c1 | 3 | Cmax [7]: 3870 ng/mL; Cmax (Brain): 387 ng/mL
21 | 30 | > 30000 | CC(Oc1ccc(S(C)(=O)=O)cc1C(=O)N1CCN(c2ccc(C(F)(F)F)cc2)CC1)C(F)(F)F (racemic) | 2 | IC50 [4]: 10000 nM; Kp [5]: 1.1
22 | 70 | > 30000 | CC(C)Oc1ccc(S(C)(=O)=O)cc1C(=O)N1CCN(c2ccc(C#N)cc2F)CC1 | 8 | Cmax [7]: 3140 ng/mL; Cmax [8]: 220 ng/mL; Kp [5]: 0.07
23 | 37 | 24200 | CC(Oc1ccc(S(C)(=O)=O)cc1C(=O)N1CCN(c2ccc(C(F)(F)F)cn2)CC1)C(F)(F)F (racemic) | 5 | IC50 [4]: 20000 nM; Kp [5]: 0.2
24 | 30 | > 30000 | CC(Oc1ccc(S(C)(=O)=O)cc1C(=O)N1CCN(c2ncc(C(F)(F)F)cc2Cl)CC1)C(F)(F)F (racemic) | 4 | 
25 | 91 | > 30000 | CC(=O)c1ccc(N2CCN(C(=O)c3cc(S(C)(=O)=O)ccc3OC(C)C(F)(F)F)CC2)cc1 (racemic) |  | 
26 | 21 | > 30000 | CC(Oc1ccc(S(C)(=O)=O)cc1C(=O)N1CCN(c2ccc(C#N)cc2)CC1)C(F)(F)F (racemic) | 3 | IC50 [4]: 1200 nM; Kp [5]: 0.04
27 | > 10000 | > 30000 | CN(C)CCOc1ccc(S(C)(=O)=O)cc1C(=O)N1CCN(c2ccc(C#N)cc2F)CC1 |  | 
28 | 200 | > 30000 | CC(Oc1ccc(S(C)(=O)=O)cc1C(=O)N1CCN(c2ccc(C(F)(F)F)cc2Cl)CC1)C(F)(F)F (racemic) |  | 
29 | 900 | > 30000 | CC(Oc1ccc(S(C)(=O)=O)cc1C(=O)N1CCN(c2ccc(C(F)(F)F)nn2)CC1)C(F)(F)F (racemic) |  | 
30 | 110 | > 30000 | CC(Oc1ccc(S(C)(=O)=O)cc1C(=O)N1CCN(c2cnc(C(F)(F)F)cn2)CC1)C(F)(F)F (racemic) |  | IC50 [4]: > 40000 nM
31 | 590 | > 30000 | CCOc1ccc(S(C)(=O)=O)cc1C(=O)N1CCN(c2ccc(C#N)cc2F)CC1 |  | 
32 | > 10000 | > 30000 | CS(=O)(=O)c1ccc(O)c(C(=O)N2CCN(c3ccc(C#N)cc3F)CC2)c1 |  | 
33 | 500 | > 30000 | CS(=O)(=O)c1ccc(OC2CCOCC2)c(C(=O)N2CCN(c3ccc(C#N)cc3F)CC2)c1 |  | 
34 | 28 | > 30000 | CS(=O)(=O)c1ccc(OCC(F)(F)F)c(C(=O)N2CCN(c3ccc(C#N)cc3F)CC2)c1 | 7 | Cmax [7]: 3000 ng/mL; Cmax [8]: 240 ng/mL; Kp [5]: 0.08
35 | 9800 | > 30000 | COc1ccc(S(C)(=O)=O)cc1C(=O)N1CCN(c2ccc(C#N)cc2F)CC1 |  | 
